This note sets out measurements from ChEMBL document CHEMBL4613282, “Novel N-Substituted Benzomorphan-Based Compounds: From MOR-Agonist/DOR-Antagonist to Biased/Unbiased MOR Agonists” (ACS Med Chem Lett, 2020).

pKi: −log10 of the molar value. Calls of active or inactive are those of the source. The calls are words filed in the database; no cut-off is given here.

The target of one data set is Mu-type opioid receptor (Rattus norvegicus, UniProt P33535). Description: Displacement of [3H]-DAMGO from MOR in rat brain membranes incubated for 45 mins by liquid scintillation counting. In kind it is cell membranes, Membrane. In a few lines:
(§1)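 Ki as mean ± SEM of three separate experiments, each run in duplicate.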

Data set [1] deals with Delta-type opioid receptor (Rattus norvegicus, UniProt P33533). Description: Displacement of [3H]DPDPE from DOR in rat brain membranes incubated for 45 mins by liquid scintillation counting. Format: cell membranes, Membrane. In outline:
as §1
On the technique in general: Displacement assays read how much labelled ligand stays bound in the presence of the test substance.

The target of data set [2] is Kappa-type opioid receptor (Cavia porcellus, UniProt P41144). Description: Displacement of [3H]-U69,593 from KOR in guinea pig brain membranes incubated for 30 mins by liquid scintillation counting. Format: cell membranes, Membrane. In outline: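 KOR binding measured as [3H]U69,593 displacement. Ki as mean ± SEM of three separate experiments, each run in duplicate.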
Chain of Kappa-type opioid receptor (P41144 whole entry): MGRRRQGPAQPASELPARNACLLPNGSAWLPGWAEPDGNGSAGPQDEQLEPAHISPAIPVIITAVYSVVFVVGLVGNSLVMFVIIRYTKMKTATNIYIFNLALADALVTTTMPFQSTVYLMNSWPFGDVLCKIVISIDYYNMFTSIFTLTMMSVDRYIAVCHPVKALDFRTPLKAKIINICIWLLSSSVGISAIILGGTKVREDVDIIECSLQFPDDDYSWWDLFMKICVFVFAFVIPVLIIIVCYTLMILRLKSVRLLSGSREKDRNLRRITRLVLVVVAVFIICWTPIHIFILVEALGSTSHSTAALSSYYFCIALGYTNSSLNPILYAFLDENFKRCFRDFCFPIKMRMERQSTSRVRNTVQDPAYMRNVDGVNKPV

Data set [3] concerns the target Mu-type opioid receptor (Homo sapiens) (UniProt P35372). Description: Agonist activity at EE-tagged MOR (unknown origin) expressed in human HEK293 cells assessed as inhibition of forskolin-induced cAMP accumulation at 10 uM after 30 mins by GloSensor cAMP assay. In kind it is functional, cell-based. In a few lines:
(§2)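 HEK293 cells stably expressing MOR, stimulated with 50 μM forskolin in the presence of a range of compound concentrations, up to 10–5 M. Read-out is cAMP accumulation as % of maximum. Triplicate determinations in three independent experiments, mean ± SEM.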
On the technique in general: cAMP levels reflect the balance of adenylyl cyclase and phosphodiesterase activity.

Data set [4] has the same target. Description: Agonist activity at EE-tagged MOR (unknown origin) expressed in human HEK293 cells assessed as increase in ERK1/2 phosphorylation at 1 uM after 5 mins by Western blot analysis. Format: cell-based. In a few lines: (§3)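 Serum-starved HEK293 cells stably expressing MOR exposed to 1 μM compound for 5, 10 or 15 min. Lysates run on 10% SDS-PAGE and immunoblotted for phospho-ERK1,2, with α-tubulin reprobe as loading check. […] Three independent experiments.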
In general terms: A western blot detects proteins with antibodies after separation by electrophoresis.

The target is the same in data set [5]. Description: Agonist activity at EE-tagged MOR (unknown origin) expressed in human HEK293 cells assessed as increase in ERK1/2 phosphorylation at 1 uM after 15 mins by Western blot analysis. In kind it is cell-based. In outline:
as §3

Data set [6] relates to Mus musculus. Description: Antihyperalgesic activity in sc dosed PGE2-induced CD1 mouse model of thermal hyperalgesia at 8 to 16 mg/kg, sc pretreated for 20 mins before PGE2 stimulation and measured after 10 mins by radiant heat […] method. In kind it is functional, organism-based.
Data set [7] is described as follows: Toxicity in PGE2-induced CD1 mouse model of thermal hyperalgesia assessed as effect on gastrointestinal transit at 8 to 16 mg/kg, sc dosed 30 mins before charcoal suspension administration and measured after 30 mins (reference value: 30 cm). Format: organism-based. Conditions: in vivo, 0.5 h. In a few lines:
(§4)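 Run straight after the PGE2 hyperalgesia test, i.e. 30 min after s.c. dosing. Mice received 0.5% charcoal suspension intragastrically. Distance travelled by charcoal along the small intestine measured 30 min after ingestion. Mean ± SEM of 6–7 mice; one-way ANOVA with Bonferroni test versus the saline group.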

Data set [8] deals with Mu-type opioid receptor (Homo sapiens) (UniProt P35372). Description: Agonist activity at EE-tagged MOR (unknown origin) expressed in human HEK293 cells assessed as inhibition of forskolin-induced cAMP accumulation at 10 uM after 30 mins by GloSensor cAMP assay relative to control. Format: functional, cell-based. In a few lines: as §2
Chain of Mu-type opioid receptor (Homo sapiens) (P35372 whole entry): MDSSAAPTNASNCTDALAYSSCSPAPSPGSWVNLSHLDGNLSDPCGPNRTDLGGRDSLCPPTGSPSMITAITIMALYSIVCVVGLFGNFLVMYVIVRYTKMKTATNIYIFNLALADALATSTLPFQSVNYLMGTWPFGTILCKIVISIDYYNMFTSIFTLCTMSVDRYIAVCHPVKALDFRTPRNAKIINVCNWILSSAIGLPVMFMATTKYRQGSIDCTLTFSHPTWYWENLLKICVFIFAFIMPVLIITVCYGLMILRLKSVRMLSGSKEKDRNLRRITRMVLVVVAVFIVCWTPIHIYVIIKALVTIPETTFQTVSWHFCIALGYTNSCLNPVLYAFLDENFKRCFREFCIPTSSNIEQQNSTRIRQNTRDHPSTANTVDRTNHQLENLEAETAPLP
The target is the same in data set [9]. Description: Biased agonist activity at EE-tagged MOR (unknown origin) expressed in human HEK293 cells assessed as increase in ERK1/2 phosphorylation levels at 1 uM after 15 mins by Western blot analysis. Format: cell-based. In a few lines: as §3
Data set [10] has as its system Mus musculus. Description: Antinociceptive activity in Swiss […] mouse assessed as effect on tail flick latency at 2.5 to 7.5 mg/kg, ip after 90 mins by radiant heat tail-flick method. Format: functional, organism-based. In outline:
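Mouse tail-flick test after 2.5–7.5 mg/kg i.p.; saline-treated group as control. Tail-flick latency (s) followed over 90 min. Mean ± SEM from 6–8 mice.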

The nature of data set [11]: Toxicity in PGE2-induced CD1 mouse model of thermal hyperalgesia assessed as effect on gastrointestinal transit at 4 mg/kg, sc dosed 30 mins before charcoal suspension administration and measured after 30 mins (reference value: 30 cm). Conditions: in vivo, 0.5 h. Format: organism-based. In outline: as §4
In data set [12] the test system is Mus musculus. Description: Antihyperalgesic activity in sc dosed PGE2-induced CD1 mouse model of thermal hyperalgesia assessed as increase in paw withdrawl latency pretreated with compound for 20 mins before PGE2 stimulation for 10 mins by radiant heat […] method. In kind it is functional, organism-based. In outline:
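Mice given compound or solvent s.c. 20 min before intraplantar PGE2 or saline. Hindpaw withdrawal latency to radiant heat measured in the injected paw 10 min after the i.pl. injection. Test compounds dosed 8–16 mg/kg; morphine 1–3 mg/kg and LP1 1–4 mg/kg as comparators. One-way ANOVA with Bonferroni test.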

The term pKi denotes −log10 of the Ki, conventionally taken in molar units. Read a low pKi as a large Ki. The term inhibition denotes the percentage by which the read-out fell short of the control.

Chain of Mu-type opioid receptor (P33535 whole entry): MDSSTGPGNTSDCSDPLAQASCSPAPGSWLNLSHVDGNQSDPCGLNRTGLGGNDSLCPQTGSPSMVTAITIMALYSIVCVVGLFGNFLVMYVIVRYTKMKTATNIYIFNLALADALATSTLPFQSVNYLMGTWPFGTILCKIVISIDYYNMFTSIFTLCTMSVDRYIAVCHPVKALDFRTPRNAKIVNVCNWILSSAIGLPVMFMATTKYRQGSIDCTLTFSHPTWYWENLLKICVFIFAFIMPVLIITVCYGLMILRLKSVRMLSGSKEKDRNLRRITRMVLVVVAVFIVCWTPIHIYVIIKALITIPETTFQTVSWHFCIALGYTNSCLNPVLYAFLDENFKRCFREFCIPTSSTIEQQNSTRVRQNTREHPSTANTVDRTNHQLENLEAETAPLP
Chain of Delta-type opioid receptor (P33533 whole entry): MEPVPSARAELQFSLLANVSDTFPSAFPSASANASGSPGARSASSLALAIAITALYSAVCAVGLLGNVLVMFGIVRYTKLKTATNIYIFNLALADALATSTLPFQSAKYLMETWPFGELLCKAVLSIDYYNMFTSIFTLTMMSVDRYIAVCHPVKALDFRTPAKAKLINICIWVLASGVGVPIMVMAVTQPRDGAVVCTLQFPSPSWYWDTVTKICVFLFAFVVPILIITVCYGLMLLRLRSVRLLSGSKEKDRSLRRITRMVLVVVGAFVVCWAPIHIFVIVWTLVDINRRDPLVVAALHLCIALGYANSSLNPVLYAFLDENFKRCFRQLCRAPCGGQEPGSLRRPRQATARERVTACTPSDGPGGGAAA

Take `CCc1cccc(C)c1NC(=O)CCN1CC[C@@]2(C)c3cc(O)ccc3C[C@@H]1[C@@H]2C`: the results for the pKi (on Mu-type opioid receptor; in data set [1]; in [2]) were 7.83, 6.70 and 6.49, respectively. In addition, the inhibition entry in [3] was “inactive”. In addition, the result in data set [4] was Active. The outcome (in [5]; in the data set on Mus musculus [6]) was inactive. Also, the Activity in data set [7] is listed as 30 cm.
Turning to `Cc1ccc(C)c(NC(=O)CCN2CC[C@@]3(C)c4cc(O)ccc4C[C@@H]2[C@@H]3C)c1`, the pKi at Mu-type opioid receptor is 8.10; in data set [1], 6.32; in data set [2], 6.32. For the same compound, the inhibition in data set [8] is 50%. The result in [9] was Active. The outcome in the data set with Mus musculus [10] and in the data set with Mus musculus [6] was inactive. Further, the Activity in [7] was 30 cm.
Turning to `C[C@H]1[C@H]2Cc3ccc(O)cc3[C@]1(C)CCN2CCC(=O)Nc1ccccc1`, the outcome in data set [4] was Active. Besides, the outcome in data set [5] was inactive. Besides, in data set [11], the Activity entry was “Toxic”.
On to `Oc1ccc2c3c1O[C@H]1c4[nH]c5ccccc5c4C[C@@]4(O)[C@@H](C2)N(CC2CC2)CC[C@]314` [NALTRINDOLE], for which the pKi in data set [1] was 9.08.
Take `CN1CC[C@]23c4c5ccc(O)c4O[C@H]2[C@@H](O)C=C[C@H]3[C@H]1C5`: in the data set with Mus musculus [12], the Activity result was “Dose-dependent effect”.
In the case of `Cc1cc(C)c(N(Cc2ccccc2)C(=O)CCN2CC[C@@]3(C)c4cc(O)ccc4C[C@@H]2[C@@H]3C)c(C)c1`, the pKi on Mu-type opioid receptor was 6.30; in data set [1], less than 5.30; in data set [2], 6.35.
With `Cc1cccc(C)c1N(Cc1ccccc1)C(=O)CCN1CC[C@@]2(C)c3cc(O)ccc3C[C@@H]1[C@@H]2C`, the results for the pKi (at Mu-type opioid receptor; in [1]; in data set [2]) were 6.40, less than 5.30 and less than 5.52, respectively.
Taken in the same sequence, the figures for `Cc1ccc(NCCN2CC[C@@]3(C)c4cc(O)ccc4C[C@@H]2[C@@H]3C)c(C)c1` were 6.89, less than 5.30 and less than 6.00.
In the case of `Cc1cccc(C)c1NC(=O)CCN1CC[C@@]2(C)c3cc(O)ccc3C[C@@H]1[C@@H]2C`, the pKi is 8.13 at Mu-type opioid receptor, 6.56 in data set [1] and 6.60 in data set [2]. The inhibition result in data set [3] was “inactive”. In addition, the result in data set [4] was Active. Further, the result (in data set [5]; in the data set on Mus musculus [10]; with Mus musculus [6]) was inactive. Besides, in data set [7], the Activity was 30 cm.
For the compound `Cc1ccc(N(Cc2ccccc2)C(=O)CCN2CC[C@@]3(C)c4cc(O)ccc4C[C@@H]2[C@@H]3C)c(C)c1`, the values for the pKi (at Mu-type opioid receptor; in data set [1]; in data set [2]) were 6.78, less than 5.30 and less than 5.70, respectively.
With `Cc1ccc(NC(=O)CCN2CC[C@@]3(C)c4cc(O)ccc4C[C@@H]2[C@@H]3C)c(C)c1`, the pKi at Mu-type opioid receptor is 7.68; in [1] it was 6.32; in data set [2], 6.47. Also, the inhibition entry in [3] is “inactive”. In addition, the outcome in data set [4] was Active. Further, the result (in data set [5]; in the data set with Mus musculus [6]) was inactive. For the same compound, the Activity in data set [7] was 30 cm.
Take `Cc1cc(C)c(NC(=O)CCN2CC[C@@]3(C)c4cc(O)ccc4C[C@@H]2[C@@H]3C)c(C)c1`: the pKi at Mu-type opioid receptor is 7.36; in data set [1], less than 5.70; in data set [2] it was 6.50. Further, the inhibition entry in [3] is “inactive”.
For the compound `C[C@H]1[C@H]2Cc3ccc(O)cc3[C@]1(C)CCN2CCN(Cc1ccccc1)c1ccccc1`, the pKi on Mu-type opioid receptor is 6.61; in [1] it was less than 6.00; in data set [2], less than 5.52.
Turning to `C[C@H]1[C@H]2Cc3ccc(O)cc3[C@]1(C)CCN2CCC(=O)N(Cc1ccccc1)c1ccccc1`, the pKi at Mu-type opioid receptor is 6.22; in data set [1], less than 5.30; in [2], less than 5.30.
For `Cc1ccc(C)c(NCCN2CC[C@@]3(C)c4cc(O)ccc4C[C@@H]2[C@@H]3C)c1`, the pKi is 6.74 on Mu-type opioid receptor, less than 5.30 in data set [1] and less than 5.70 in data set [2].
For the compound `CCc1cccc(C)c1N(Cc1ccccc1)C(=O)CCN1CC[C@@]2(C)c3cc(O)ccc3C[C@@H]1[C@@H]2C`, the pKi was 5.81 on Mu-type opioid receptor, less than 5.30 in data set [1] and 6.82 in data set [2].
